Converted amounts (≈) assume the structure as drawn.
Key:
Type in all cases: functional
Streptococcus pyogenes = experiment: Antimicrobial activity against Streptococcus pyogenes 49 assessed as growth inhibition after 20 to 24 hrs by broth microdilution method
Outline: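 Streptococcus pyogenes was grown in Todd Hewitt broth and tested by CLSI broth microdilution. The MIC is the lowest concentration causing complete suppression of visible growth.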

Bacillus subtilis = experiment: Antimicrobial activity against Bacillus subtilis 168 assessed as growth inhibition after 20 to 24 hrs by broth microdilution method
Outline: (§1)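 CLSI broth microdilution in Mueller Hinton broth supplemented with 20 mg/L CaCl2 and 10 mg/L MgCl2. Cells from frozen stocks were seeded at 5 × 10^5 cfu/mL and incubated at 37 °C, then read after 20−24 h. The MIC is the lowest concentration giving complete suppression of visible growth.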

Micrococcus luteus = experiment: Antimicrobial activity against Micrococcus luteus 108 assessed as growth inhibition after 20 to 24 hrs by broth microdilution method; outline: as §1
Staphylococcus aureus [1] = experiment: Antimicrobial activity against Staphylococcus aureus ATCC 29213 assessed as growth inhibition after 20 to 24 hrs by broth microdilution method; outline: as §1
Staphylococcus aureus [2] = experiment: Antimicrobial activity against Staphylococcus aureus ATCC 6538P assessed as growth inhibition after 20 to 24 hrs by broth microdilution method; outline: as §1

| Compound | MIC (Streptococcus pyogenes) [µg/mL] | MIC (Bacillus subtilis) [µg/mL] | MIC (Micrococcus luteus) [µg/mL] | MIC (Staphylococcus aureus [1]) [µg/mL] | MIC (Staphylococcus aureus [2]) [µg/mL] |
| --- | --- | --- | --- | --- | --- |
| C=C1C(=O)[C@]2(OC)C(=O)O[C@@]34C[C@H](C)C(C(=O)O)=C[C@@H]3CCC[C@@H](C)[C@H](O)[C@@H](C)[C@H]1O[C@H]24 (relative stereo) | 8 (≈ 17.8 µM) | 128 (≈ 285 µM) | 8 (≈ 17.8 µM) | 64 (≈ 143 µM) | 32 (≈ 71.3 µM) |
| C=C1C(=O)[C@]2(OC)C(=O)O[C@@]34C[C@H](C)C(C(=O)O)=C[C@@H]3CCC[C@@H](C)C[C@@H](C)[C@H]1O[C@H]24 (relative stereo) | 16 (≈ 37 µM) | 8 (≈ 18.5 µM) | 8 (≈ 18.5 µM) | 2 (≈ 4.62 µM) | 2 (≈ 4.62 µM) |
| CN[C@H](CC(C)C)C(=O)N[C@H]1C(=O)N[C@@H](CC(N)=O)C(=O)N[C@H]2C(=O)N[C@H]3C(=O)N[C@H](C(=O)N[C@H](C(=O)O)c4cc(O)cc(O)c4-c4cc3ccc4O)[C@H](O)c3ccc(c(Cl)c3)Oc3cc2cc(c3O[C@@H]2O[C@H](CO)[C@@H](O)[C@H](O)[C@H]2O[C@H]2C[C@](C)(N)[C@H](O)[C@H](C)O2)Oc2ccc(cc2Cl)[C@H]1O [VANCOMYCIN] |  | 0.25 (≈ 0.173 µM) | 0.125 (≈ 0.0863 µM) |  |  |
